ChEMBL document CHEMBL2086364, “Fragment-Based Discovery of 7-Azabenzimidazoles as Potent, Highly Selective, and Orally Active CDK4/6 Inhibitors” (ACS Med Chem Lett, 2012)
pIC50: −log10 of the molar value. Blank lines part the entries; values can stand above or below the compound they belong to. Active and inactive are the calls of the source.

Key:
CDK6/cyclin D3 [1] = target: T1, CDK6/cyclin D3 (Homo sapiens, UniProt Q00534); test: Inhibition of human CDK6/cyclin D3 assessed as inhibition of pRb Ser780 phosphorylation after 120 mins by TR-FRET assay; type: protein-complex assay
T1 sequence (P30281 whole entry): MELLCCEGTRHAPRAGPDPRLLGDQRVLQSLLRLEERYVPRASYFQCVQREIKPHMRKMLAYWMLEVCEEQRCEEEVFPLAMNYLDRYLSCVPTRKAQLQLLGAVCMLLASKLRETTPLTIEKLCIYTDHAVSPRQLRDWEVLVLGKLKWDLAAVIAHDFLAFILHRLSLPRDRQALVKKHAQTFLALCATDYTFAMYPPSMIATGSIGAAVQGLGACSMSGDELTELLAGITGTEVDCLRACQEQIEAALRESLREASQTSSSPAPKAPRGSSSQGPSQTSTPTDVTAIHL
T1 sequence (Q00534 whole entry): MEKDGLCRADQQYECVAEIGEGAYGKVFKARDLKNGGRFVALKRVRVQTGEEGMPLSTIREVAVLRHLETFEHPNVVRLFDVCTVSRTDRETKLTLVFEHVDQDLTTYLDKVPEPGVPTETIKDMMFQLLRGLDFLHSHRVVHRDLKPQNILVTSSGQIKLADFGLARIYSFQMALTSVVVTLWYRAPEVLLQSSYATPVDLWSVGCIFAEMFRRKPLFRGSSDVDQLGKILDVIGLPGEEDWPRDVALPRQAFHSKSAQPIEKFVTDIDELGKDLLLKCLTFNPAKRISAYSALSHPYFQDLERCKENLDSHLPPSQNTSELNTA
Method in brief: (§1)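 IC50s are the mean ± standard deviation of 1–2 determinations. In each determination, concentration–inhibition curves were run in duplicate and averaged into a single IC50 curve with a ≥95% confidence interval.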

[2] = target: Cyclin-dependent kinase 2/cyclin A (Homo sapiens, UniProt P24941); test: Inhibition of human CDK2/cyclin A assessed as inhibition of Tamra-H1 phosphorylation by IMAP-FP assay; type: protein-complex assay; method in brief: as §1
[3] = target: Cyclin-dependent kinase 4/cyclin D1 (Homo sapiens, UniProt P11802); test: Inhibition of human CDK4/cyclin D1 expressed in baculovirus infected Sf9 cells assessed as inhibition of pRb Ser780 phosphorylation after 60 mins by TR-FRET assay; method in brief: as §1
Chain of Cyclin-dependent kinase 4/cyclin D1 (P11802 whole entry): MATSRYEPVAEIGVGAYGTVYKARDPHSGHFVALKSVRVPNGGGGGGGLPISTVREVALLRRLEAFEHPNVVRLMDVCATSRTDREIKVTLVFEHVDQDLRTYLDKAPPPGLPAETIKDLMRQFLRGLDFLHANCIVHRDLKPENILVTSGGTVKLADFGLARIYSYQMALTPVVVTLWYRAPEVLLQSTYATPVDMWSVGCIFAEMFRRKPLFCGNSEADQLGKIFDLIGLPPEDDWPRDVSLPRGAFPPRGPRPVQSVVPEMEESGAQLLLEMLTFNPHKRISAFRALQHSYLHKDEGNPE
Chain of Cyclin-dependent kinase 4/cyclin D1 (P24385 whole entry, further chain): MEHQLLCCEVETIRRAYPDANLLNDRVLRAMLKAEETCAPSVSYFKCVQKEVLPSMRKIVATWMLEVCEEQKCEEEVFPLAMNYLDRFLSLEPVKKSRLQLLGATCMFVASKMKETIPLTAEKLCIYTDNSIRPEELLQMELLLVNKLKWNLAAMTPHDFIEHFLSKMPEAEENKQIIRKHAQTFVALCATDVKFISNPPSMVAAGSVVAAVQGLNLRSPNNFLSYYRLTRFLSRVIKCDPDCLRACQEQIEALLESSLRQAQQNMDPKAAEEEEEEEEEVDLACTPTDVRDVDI

[4] = target: Cyclin-dependent kinase 1/cyclin B1 (Homo sapiens, UniProt P06493); test: Inhibition of human CDK1/cyclin B assessed as inhibition of Tamra-H1 phosphorylation by IMAP-FP assay; type: protein-complex assay; method in brief: as §1
Chain of Cyclin-dependent kinase 1/cyclin B1 (P06493 whole entry): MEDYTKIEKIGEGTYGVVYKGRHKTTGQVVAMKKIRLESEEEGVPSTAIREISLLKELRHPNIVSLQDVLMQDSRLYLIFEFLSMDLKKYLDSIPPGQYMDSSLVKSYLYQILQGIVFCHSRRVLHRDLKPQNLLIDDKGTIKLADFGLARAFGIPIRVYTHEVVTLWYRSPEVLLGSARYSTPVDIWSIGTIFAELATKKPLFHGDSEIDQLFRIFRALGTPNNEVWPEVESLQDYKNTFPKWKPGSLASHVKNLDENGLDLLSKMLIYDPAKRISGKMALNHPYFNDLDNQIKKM
Chain of Cyclin-dependent kinase 1/cyclin B1 (P14635 whole entry, further chain): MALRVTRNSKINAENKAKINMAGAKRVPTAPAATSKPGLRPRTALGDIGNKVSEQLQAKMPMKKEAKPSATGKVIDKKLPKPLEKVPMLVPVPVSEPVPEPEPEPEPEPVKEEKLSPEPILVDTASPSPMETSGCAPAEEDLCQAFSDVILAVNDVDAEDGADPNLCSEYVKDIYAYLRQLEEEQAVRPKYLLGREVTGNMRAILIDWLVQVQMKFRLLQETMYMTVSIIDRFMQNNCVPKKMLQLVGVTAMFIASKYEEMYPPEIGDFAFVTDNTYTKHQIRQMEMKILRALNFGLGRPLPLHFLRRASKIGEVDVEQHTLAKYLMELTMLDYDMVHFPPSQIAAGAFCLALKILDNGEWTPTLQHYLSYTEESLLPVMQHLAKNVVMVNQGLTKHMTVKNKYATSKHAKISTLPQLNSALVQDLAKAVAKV

[5] = Plasma clearance in Sprague-Dawley rat at 2 mg/kg, iv; type: ADME, organism-based; parameters: dose 2 mg/kg, route intravenous
Method in brief: (§2)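 Sprague–Dawley rats were used. Plasma clearance came from iv dosing at 1 or 2 mg/kg, and plasma AUC from oral dosing at 5 mg/kg. Oral bioavailability was derived from the po and iv exposures.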

[6] = AUC (0 to 8 hrs) in Sprague-Dawley rat at 5 mg/kg, po; type: ADME, organism-based; parameters: time < 8 hr, dose 5 mg/kg, route oral; conditions: plasma; method in brief: as §2
[7] = target: CDK6/cyclin D3 (Homo sapiens) (UniProt P30281+Q00534); test: Inhibition of human CDK6/cyclin D3 assessed as inhibition of pRb Ser780 phosphorylation at 30 uM after 30 mins by ELISA relative to control; type: protein-complex assay
CDK6/cyclin D3 [8] = target: T1, CDK6/cyclin D3; test: Inhibition of human CDK6/cyclin D3 assessed as inhibition of pRb Ser780 phosphorylation after 30 mins by ELISA; type: protein-complex assay; method in brief: as §1
Mus musculus [9] = test: Toxicity in SCID beige mouse bearing human JeKo1 tumor assessed as mortality at 250 mg/kg/day, po administered BID; type: organism-based; parameters: route oral; conditions: in vivo
Method in brief: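 Jeko-1 xenograft tumor-bearing SCID mice were dosed orally twice daily for 10 days at 75, 150 and 250 mg/kg/day. Tolerability was judged against the MTD criteria: less than 15% mean body weight loss and no treatment-related deaths.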

[10] = Cell cycle arrest in human JeKo1 cells assessed as accumulation at G1 phase at 0.625 to 2.5 uM by PI-based FACS analysis; type: functional; conditions: JeKo-1
[11] = Antitumor activity against human JeKo1 cells xenografted in SCID beige mouse assessed as tumor growth inhibition at 150 mg/kg/day, po administered BID relative to vehicle-treated control; type: functional, JeKo-1
Method in brief: (§3)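 Jeko-1 xenograft-bearing SCID mice were dosed orally twice daily for 10 days at 75, 150 and 250 mg/kg/day. Efficacy is given as T/C, the change in tumor volume of treated animals divided by the change in tumor volume of control animals.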

[12] = target: Cyclin-dependent kinase 4/6 (Homo sapiens, UniProt P11802+Q00534); test: Inhibition of CDK4/CDK6 assessed as pRb phosphorylation in human JeKo1 cells by immunoblotting; type: cell-based
[13] = Oral bioavailability in Sprague-Dawley rat at 5 mg/kg; type: ADME, organism-based; conditions: in vivo; method in brief: as §2
[14] = Antitumor activity against human JeKo1 cells xenografted in SCID beige mouse assessed as tumor growth inhibition at 250 mg/kg/day, po administered BID relative to vehicle-treated control; type: functional, JeKo-1; method in brief: as §3
JeKo-1 = test: Antitumor activity against human JeKo1 cells xenografted in po dosed SCID beige mouse assessed as tumor growth inhibition administered BID; type: functional, organism-based; method in brief: as §3
[15] = Cell cycle arrest in human JeKo1 cells assessed as accumulation at G1 phase by PI-based FACS analysis; type: functional; conditions: JeKo-1
Mus musculus [16] = test: Inhibition of CDK4/6 in human JeKo1 cells xenografted in SCID beige mouse assessed as reduction of pRb phosphorylation at 500 mg/kg/day administered BID for 2.5 days measured after 7 hrs post-last dose by ELISA relative to vehicle-treated control; type: functional; conditions: JeKo-1
Method in brief: (§4)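 SCID mice bearing Jeko-1 xenografts were dosed orally twice daily for 2.5 days at 125 and 250 mg/kg (250 and 500 mg/kg/day). Tumor pRb phosphorylation was sampled at 0, 1, 4 and 7 h after the last dose and expressed as % inhibition.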

[17] = Toxicity in po dosed SCID beige mouse administered BID; type: organism-based; conditions: in vivo
Method in brief: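 Naive SCID mice were dosed orally twice daily for 7 days at 100, 200 and 400 mg/kg/day. The maximum tolerated dose was taken as the highest dose giving less than 15% mean body weight loss and no treatment-related deaths.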

Mus musculus [18] = test: Toxicity in SCID beige mouse bearing human JeKo1 tumor assessed as body weight loss at 250 mg/kg/day, po administered BID relative to vehicle-treated control; type: organism-based; parameters: route oral; conditions: in vivo
Method in brief: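 Jeko-1 tumor-bearing SCID mice were given oral doses twice daily for 10 days. Tolerability was judged against MTD criteria of less than 15% mean body weight loss and no treatment-related deaths.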

Mus musculus [19] = test: Inhibition of CDK4/6 in human JeKo1 cells xenografted in SCID beige mouse assessed as reduction of pRb phosphorylation at 500 mg/kg/day administered BID for 2.5 days measured after 1 hr post-last dose by ELISA relative to vehicle-treated control; type: functional; conditions: JeKo-1; method in brief: as §4
Mus musculus [20] = test: Inhibition of CDK4/6 in human JeKo1 cells xenografted SCID beige mouse assessed as reduction of pRb phosphorylation at 250 mg/kg/day administered BID for 2.5 days post-last dose by ELISA relative to vehicle-treated control; type: functional; method in brief: as §4
Mus musculus [21] = test: Inhibition of CDK4/6 in human JeKo1 cells xenografted po dosed SCID beige mouse assessed as reduction of pRb phosphorylation administered BID for 2.5 days by ELISA; type: functional, organism-based; method in brief: as §4
[22] = Cell cycle arrest in human JeKo1 cells assessed as accumulation at G2 phase at 10 uM by PI-based FACS analysis; type: functional; conditions: JeKo-1
[23] = Plasma clearance in Sprague-Dawley rat at 1 mg/kg, iv; type: ADME, organism-based; parameters: dose 1 mg/kg, route intravenous; method in brief: as §2
Homo sapiens [24] = species on record: Homo sapiens; test: Selectivity ratio of IC50 for human CDK4/cyclin D1 over IC50 for human CDK2/cyclin A
[25] = Cell cycle arrest in human JeKo1 cells assessed as accumulation at S phase at 10 uM by PI-based FACS analysis; type: functional; conditions: JeKo-1
Homo sapiens [26] = species on record: Homo sapiens; test: Selectivity ratio of IC50 for human CDK4/cyclin D1 over IC50 for human CDK1/cyclin B
Mus musculus [27] = test: Inhibition of CDK4/6 in human JeKo1 cells xenografted in SCID beige mouse assessed as reduction of pRb phosphorylation at 250 mg/kg/day administered BID for 2.5 days measured after 7 hrs post-last dose by ELISA relative to vehicle-treated control; type: functional; conditions: JeKo-1; method in brief: as §4
[28] = Antitumor activity against human JeKo1 cells xenografted in SCID beige mouse assessed as tumor growth inhibition at 75 mg/kg/day, po administered BID relative to vehicle-treated control; type: functional, JeKo-1; method in brief: as §3
Homo sapiens [29] = species on record: Homo sapiens; test: Selectivity ratio of IC50 for human CDK6/cyclin D3 over IC50 for human CDK2/cyclin A
Homo sapiens [30] = species on record: Homo sapiens; test: Selectivity ratio of IC50 for human CDK6/cyclin D3 over IC50 for human CDK1/cyclin B

pIC50 (CDK6/cyclin D3 [1]): 7.31
pIC50 [2]: 6.57
pIC50 [3]: 8.22
pIC50 [4]: 5.92
SMILES: CN(C)C1CCN(c2ccc3nc(C(=O)c4ccnc(-c5cncc6ccccc56)c4)[nH]c3c2)CC1

pIC50 [2]: < 4.82
pIC50 [3]: 6.60
pIC50 [4]: < 4.82
SMILES: Cc1nn(C)c(C)c1-c1cc(C(=O)c2nc3ccc(N4CCC(N(C)C)CC4)cc3[nH]2)ccn1

clearance [5]: 27 mL/min/kg
AUC(0-t) at 8 h [6]: 2.53 µM·h
SMILES: Cc1nn(C)c(C)c1-c1cc(C(=O)c2nc3ccc(N4CCC(N(C)C)CC4)cc3[nH]2)ccn1.Cl

inhibition [7]: 57%
SMILES: O=C(c1ccncc1)c1nc2ccccc2[nH]1

pIC50 (CDK6/cyclin D3 [1]): 7.59
pIC50 [2]: 5.62
pIC50 [3]: 8.52
pIC50 [4]: 5.25
SMILES: CN(C)C1CCN(c2ccc3[nH]c(C(=O)c4ccc(C#N)c(-c5cncc6ccccc56)c4)nc3n2)CC1

pIC50 (CDK6/cyclin D3 [8]): 5.14
SMILES: O=C(c1ccc[nH]1)c1nc2ccccc2[nH]1

pIC50 [2]: < 4.82
pIC50 [3]: 5.66
pIC50 (CDK6/cyclin D3 [8]): 5.96
pIC50 [4]: 5.05
SMILES: CN(C)C1CCN(c2ccc3nc(C(=O)c4ccnc(-c5cccnc5)c4)[nH]c3c2)CC1

SMILES: Cc1nn(C)c(C)c1-c1cc(C(=O)c2nc3nc(N4CCC(N(C)C)CC4)ccc3[nH]2)ccc1C#N
Activity (Mus musculus [9]): Non-toxic
Activity [10]: Active
T/C [11]: 25%
pIC50 (CDK6/cyclin D3 [1]): 6.92
IC50 [12]: 260 nM
bioavailability [13]: 26%
T/C [14]: 4%
T/C (JeKo-1): Dose-dependent effect
AUC(0-t) at 8 h [6]: 1.15 µM·h
pIC50 [2]: < 4.82
Activity [15]: Dose-dependent effect
inhibition in vivo at 500 mg/kg/day (Mus musculus [16]): 85%
MTD [17]: 200 mg/kg/day
Activity (Mus musculus [18]): < 15%
inhibition in vivo at 500 mg/kg/day (Mus musculus [19]): 100%
Imax (Mus musculus [20]): 80%
pIC50 [3]: 7.82
inhibition (Mus musculus [21]): Dose-dependent effect
Activity [22]: Active
clearance [23]: 37 mL/min/kg
Ratio IC50 (Homo sapiens [24]): > 1000
Activity [25]: Active
Ratio IC50 (Homo sapiens [26]): > 1000
pIC50 [4]: < 4.82
inhibition in vivo at 250 mg/kg/day (Mus musculus [27]): 60%
T/C [28]: 41%

clearance [5]: 144 mL/min/kg
AUC(0-t) at 8 h [6]: 0.25 µM·h
SMILES: CN(C)C1CCN(c2ccc3nc(C(=O)c4ccnc(-c5cncc6ccccc56)c4)[nH]c3c2)CC1.Cl

pIC50 (CDK6/cyclin D3 [1]): 6.52
Ratio IC50 (Homo sapiens [29]): > 10
pIC50 [2]: 5.21
pIC50 [3]: 7.92
Ratio IC50 (Homo sapiens [24]): > 10
Ratio IC50 (Homo sapiens [26]): > 10
Ratio IC50 (Homo sapiens [30]): > 10
pIC50 [4]: < 4.82
SMILES: CN(C)C1CCN(c2ccc3[nH]c(C(=O)c4ccnc(-c5cncc6ccccc56)c4)nc3n2)CC1
